Assay results pooled from the literature.
Lines come from different studies, so protocols differ.
Target: Serine/threonine-protein kinase SIK2 (SIK2, Homo sapiens, UniProt Q9H0K1)

For `Cn1cncc1[C@](O)(COc1ccc(C#N)cc1-c1ccc(OC(F)(F)F)cc1)c1ccc(C#N)cc1`, the remaining binding was 95% (cell-free assay, competition with immobilised ligand; 1 µM).
For `COc1ncccc1-c1cnn2ccc(N3CCN(C(=O)OC(C)C)CC3)nc12`, the remaining binding was 50% (binding, competition with immobilised ligand; 1 µM).
`Cc1nn(C)cc1-c1nc2c(N3CCN(Cc4ccc(Cl)cc4)CC3)c(Cl)cnc2[nH]1` gave a remaining binding of 36% (binding, competition with immobilised ligand; 1 µM).
With `O=C(NCc1ncc(C(F)(F)F)cc1Cl)c1ccc2c(c1)C1(CCS(=O)(=O)CC1)[C@H](C1CC1)N2S(=O)(=O)c1ccc(F)cc1` the remaining binding was 96% (cell-free assay, competition with immobilised ligand; 1 µM).
With `O=c1[nH]c2ccccc2n1C1CCN(Cc2ccc(-c3[nH]c4cc5ncnc5cc4nc3-c3ccccc3)cc2)CC1` the remaining signal was 114% (cell-free assay; 0.5 µM).
For `Cn1cc(-c2cc(F)cc(N3CCn4c(cc5c4CCCC5)C3=O)c2CO)cc(Nc2ccc(N3CCN(C4COC4)CC3)cn2)c1=O`, the inhibition was 13% (enzyme activity, inhibitor; 0.1 µM).
`CC(C)(C)c1cc(C=C(C#N)C#N)cc(Br)c1O` gave a remaining activity of 115% (enzyme activity, inhibitor; 0.5 µM).
For `Cn1cc(-c2cccc(N3CCc4c(sc5c4CC(C)(C)C5)C3=O)c2CO)cc(Nc2ccncn2)c1=O`, the inhibition was 4% (enzyme activity, inhibitor; 1 µM).
